Source: ChEMBL document CHEMBL3992505, “Optimization of substituted imidazobenzodiazepines as novel asthma treatments” (Eur J Med Chem, 2017)
The source made the active and inactive calls. The rule behind the calls is not given here.

Experiments:
Blood [1] = experiment: Drug metabolism in mouse blood assessed as (S)-7-Methoxy-N-methyl-9-oxo-11,12,13,13a-tetrahydro-9H-benzo[e]imidazo[5,1-c]pyrrolo[1,2-a][1,4]diazepine-1-carboxamide formation at 5 mg/kg, ip after 3 mins by LC/MS/MS analysis; type: ADME, organism-based; details: in vivo, 0.05 h
Brain = experiment: AUC (0 to t) in mouse brain at 5 mg/kg, ip by LC/MS/MS analysis; type: ADME, organism-based; details: in vivo
[2] = Cytotoxicity in human HepG2 cells after 48 hrs by Cell-titer Glo reagent based assay; details: read-out: LD50
How it was run: (§1)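 Cells (HEK293, HepG2 or BEAS2B) exposed to compounds at a range of concentrations for 48 h; viability read by Cell-Titer Glo luminescence. Normalized to DMSO (negative) and 3-dibutylamino-1-(4-hexyl-phenyl)-propan-1-one at 150 μM final in DMSO (positive).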

Liver [3] = experiment: Half life in mouse liver microsomes at 10 uM by LC-MS/MS analysis; type: ADME, microsome; details: microsomes, 10 µM
Liver [4] = experiment: Metabolic stability in mouse liver microsomes assessed as compound remaining at 10 uM after 1 hr by LC-MS/MS analysis; type: ADME, microsome
How it was run: (§2)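 Compound stability was measured in human or mouse liver microsomes as percent remaining after 1 h. Data came from two independent experiments, each run in triplicate.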

[5] = Tmax in mouse lung at 5 mg/kg, ip by LC/MS/MS analysis; type: ADME, organism-based
Blood [6] = experiment: Half life in mouse blood assessed as (S)-7-Methoxy-N-methyl-9-oxo-11,12,13,13a-tetrahydro-9H-benzo[e]imidazo[5,1-c]pyrrolo[1,2-a][1,4]diazepine-1-carboxamide at 5 mg/kg, ip by LC/MS/MS analysis; type: ADME, organism-based; details: in vivo
[7] = Elimination rate constant in mouse brain at 5 mg/kg, ip by LC/MS/MS analysis; type: ADME, organism-based
Mus musculus [8] = experiment: Antiasthamatic effect in BALB/c mouse model of ovalbumin-induced asthma assessed as inhibition of airway hyperresponsiveness at 40 mg/kg, ip bid for 5 days; type: functional, organism-based
[9] = biological target: T1, GABA-A receptor; alpha-1/beta-3/gamma-2 (Homo sapiens, UniProt P14867+P18507+P28472); experiment: Activity at GABAA alpha1beta3gamma2 receptor (unknown origin) expressed in HEK293T cells assessed as potentiation of GABA-mediated increase in channel current under holding potential at -80 mV at 1 uM by patch clamp assay; type: cell-based
T1 sequence (P14867 whole entry): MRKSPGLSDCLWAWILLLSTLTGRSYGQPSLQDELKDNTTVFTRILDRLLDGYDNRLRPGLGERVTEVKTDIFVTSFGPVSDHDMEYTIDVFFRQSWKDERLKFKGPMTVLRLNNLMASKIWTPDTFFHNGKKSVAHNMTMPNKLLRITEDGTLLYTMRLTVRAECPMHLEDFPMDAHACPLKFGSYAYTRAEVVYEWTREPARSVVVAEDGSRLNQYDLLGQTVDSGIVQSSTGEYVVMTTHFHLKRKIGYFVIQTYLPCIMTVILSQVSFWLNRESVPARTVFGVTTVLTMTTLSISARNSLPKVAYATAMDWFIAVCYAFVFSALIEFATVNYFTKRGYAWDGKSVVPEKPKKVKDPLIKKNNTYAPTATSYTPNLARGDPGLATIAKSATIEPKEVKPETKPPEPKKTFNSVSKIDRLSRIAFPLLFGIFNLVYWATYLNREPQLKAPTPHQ
T1 sequence (P18507 whole entry): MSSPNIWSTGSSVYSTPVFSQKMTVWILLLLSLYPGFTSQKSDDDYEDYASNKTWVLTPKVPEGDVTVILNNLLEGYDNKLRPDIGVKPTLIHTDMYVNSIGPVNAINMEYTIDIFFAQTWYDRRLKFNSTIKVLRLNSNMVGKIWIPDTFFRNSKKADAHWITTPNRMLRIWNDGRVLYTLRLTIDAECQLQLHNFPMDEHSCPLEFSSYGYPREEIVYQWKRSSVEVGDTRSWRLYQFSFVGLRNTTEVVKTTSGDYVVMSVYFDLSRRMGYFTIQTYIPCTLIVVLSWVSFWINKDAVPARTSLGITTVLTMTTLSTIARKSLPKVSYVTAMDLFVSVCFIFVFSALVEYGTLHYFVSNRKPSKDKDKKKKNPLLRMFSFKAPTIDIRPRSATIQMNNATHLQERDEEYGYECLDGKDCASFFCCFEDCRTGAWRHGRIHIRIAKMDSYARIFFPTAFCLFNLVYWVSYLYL
T1 sequence (P28472 whole entry): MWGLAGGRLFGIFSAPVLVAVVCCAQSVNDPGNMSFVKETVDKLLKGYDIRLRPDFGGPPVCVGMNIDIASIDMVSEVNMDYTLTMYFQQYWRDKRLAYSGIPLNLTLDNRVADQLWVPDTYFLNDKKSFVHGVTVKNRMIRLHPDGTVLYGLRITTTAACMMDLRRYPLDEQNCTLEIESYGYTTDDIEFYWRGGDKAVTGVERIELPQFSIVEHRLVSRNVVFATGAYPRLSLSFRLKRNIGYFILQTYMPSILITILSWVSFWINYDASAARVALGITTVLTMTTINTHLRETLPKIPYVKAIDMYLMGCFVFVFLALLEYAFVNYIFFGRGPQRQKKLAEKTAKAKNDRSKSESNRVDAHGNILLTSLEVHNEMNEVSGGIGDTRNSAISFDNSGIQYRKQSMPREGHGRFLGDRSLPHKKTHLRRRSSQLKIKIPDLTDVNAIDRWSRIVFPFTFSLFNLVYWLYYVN

Blood [10] = experiment: Cmax in mouse blood assessed as (S)-7-Methoxy-N-methyl-9-oxo-11,12,13,13a-tetrahydro-9H-benzo[e]imidazo[5,1-c]pyrrolo[1,2-a][1,4]diazepine-1-carboxamide at 5 mg/kg, ip by LC/MS/MS analysis; type: ADME, organism-based; set-up: dose 5 mg/kg, route intraperitoneal; details: in vivo
Blood [11] = experiment: Tmax in mouse blood assessed as (S)-7-Methoxy-N-methyl-9-oxo-11,12,13,13a-tetrahydro-9H-benzo[e]imidazo[5,1-c]pyrrolo[1,2-a][1,4]diazepine-1-carboxamide at 5 mg/kg, ip by LC/MS/MS analysis; type: ADME, organism-based; details: in vivo
[12] = Elimination rate constant in mouse blood at 5 mg/kg, ip by LC/MS/MS analysis; type: ADME, organism-based
Lung = experiment: AUC (0 to t) in mouse lung at 5 mg/kg, ip by LC/MS/MS analysis; type: ADME, organism-based; details: in vivo
Liver [13] = experiment: Metabolic stability in human liver microsomes assessed as compound remaining at 10 uM after 1 hr by LC-MS/MS analysis; type: ADME, microsome; how it was run: as §2
Mus musculus [14] = experiment: Neurotoxicity in Swiss Webster mouse assessed as induction of senorimotor impairment at 40 mg/kg, ip administered 10 mins prior to testing and measured for 3 mins at 10 to 60 mins after drug administration by rotarod method; type: toxicity, organism-based; details: in vivo
How it was run: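 Swiss Webster mice, pre-trained at 15 rpm until they held on for 3 min at three consecutive sessions, were given a single i.p. dose of 40 mg/kg in 10% DMSO/40% propylene glycol/50% PBS. Rotarod at 15 rpm for 3 min at 10, 30 and 60 min after dosing. Falls before 3 min scored as fail, with time of fall recorded. N = 10, mean ± SEM. Vehicle and diazepam 5 mg/kg i.p. controls. Mice rested 2–3 days between doses.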

[15] = Cytotoxicity in human BEAS2B cells after 48 hrs by Cell-titer Glo reagent based assay; set-up: species or system BEAS-2B; details: read-out: LD50; how it was run: as §1

Q: Which results are given for COc1ccc2c(c1)C(=O)N1CCC[C@H]1c1c(C(=O)N(C)C)ncn1-2?
A: Drug metabolism (Blood [1]): Metabolite_Detected; AUCt (Brain): 2701 ng·min/g; CC50 at 48 h [2]: > 400 µM; t1/2 (Liver [3]): 63.3 min; Stability (Liver [4]): 82.5%; Tmax [5]: 3 min; t1/2 (Blood [6]): 24.3 min; k el [7]: 0.00112 s⁻¹; Activity (Mus musculus [8]): Active; Activity [9]: 161 to 179%; Cmax (Blood [10]): 1176 ng/g; Tmax (Blood [11]): 40 min; k el [12]: 0.0013 s⁻¹; AUCt (Lung): 764 ng·min/g; Stability (Liver [13]): 92.4%; Activity (Mus musculus [14]): Non-Toxic; CC50 at 48 h [15]: > 400 µM
